Assay results taken from ChEMBL document CHEMBL1926607 (J Med Chem, 2011).

What was measured:
[1] = target: 5-hydroxytryptamine receptor 4 (Rattus norvegicus, UniProt Q62758); test: Displacement of [3H]GR113808 from 5HT4 receptor in Sprague-Dawley albinus rat striatal membranes after 30 mins by scintillation counting; assay type: cell membranes, Membrane
[2] = target: T1, Adrenergic receptor alpha-1 (Rattus norvegicus, UniProt P15823+P23944+P43140); test: Displacement of [3H]prazosin from alpha1 adrenoceptor in Sprague-Dawley albinus rat cerebral cortex membranes after 30 mins; assay type: cell membranes, Membrane
T1 sequence (P15823 whole entry): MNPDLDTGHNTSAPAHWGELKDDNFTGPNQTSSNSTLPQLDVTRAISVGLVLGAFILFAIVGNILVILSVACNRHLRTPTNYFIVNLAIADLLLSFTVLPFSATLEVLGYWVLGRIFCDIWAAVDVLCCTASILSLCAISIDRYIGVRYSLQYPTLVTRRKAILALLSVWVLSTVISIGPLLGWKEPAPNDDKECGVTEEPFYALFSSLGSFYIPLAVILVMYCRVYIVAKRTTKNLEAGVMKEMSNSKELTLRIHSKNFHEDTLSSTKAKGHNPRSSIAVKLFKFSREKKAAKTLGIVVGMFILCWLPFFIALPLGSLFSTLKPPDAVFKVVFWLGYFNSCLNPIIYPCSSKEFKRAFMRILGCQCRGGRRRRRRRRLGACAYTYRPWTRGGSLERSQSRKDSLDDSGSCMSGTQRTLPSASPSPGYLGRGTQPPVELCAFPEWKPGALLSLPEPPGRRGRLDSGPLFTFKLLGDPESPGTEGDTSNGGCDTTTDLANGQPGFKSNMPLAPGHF
T1 sequence (P23944 whole entry): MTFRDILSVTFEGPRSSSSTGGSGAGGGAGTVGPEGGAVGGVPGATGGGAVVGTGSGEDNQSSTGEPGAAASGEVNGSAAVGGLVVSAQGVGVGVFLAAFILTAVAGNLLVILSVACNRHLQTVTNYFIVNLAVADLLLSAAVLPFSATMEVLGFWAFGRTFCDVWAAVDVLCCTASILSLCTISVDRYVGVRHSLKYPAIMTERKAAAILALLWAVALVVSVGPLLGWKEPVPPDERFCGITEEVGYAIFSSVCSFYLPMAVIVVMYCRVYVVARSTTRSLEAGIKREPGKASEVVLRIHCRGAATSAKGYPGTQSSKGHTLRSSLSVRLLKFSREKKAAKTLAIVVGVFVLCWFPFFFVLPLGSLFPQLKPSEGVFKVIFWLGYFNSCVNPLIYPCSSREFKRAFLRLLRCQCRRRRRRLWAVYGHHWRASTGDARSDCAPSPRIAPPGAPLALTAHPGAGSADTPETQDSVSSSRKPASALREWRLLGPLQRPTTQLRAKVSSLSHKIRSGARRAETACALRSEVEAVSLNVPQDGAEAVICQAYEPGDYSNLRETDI
T1 sequence (P43140 whole entry): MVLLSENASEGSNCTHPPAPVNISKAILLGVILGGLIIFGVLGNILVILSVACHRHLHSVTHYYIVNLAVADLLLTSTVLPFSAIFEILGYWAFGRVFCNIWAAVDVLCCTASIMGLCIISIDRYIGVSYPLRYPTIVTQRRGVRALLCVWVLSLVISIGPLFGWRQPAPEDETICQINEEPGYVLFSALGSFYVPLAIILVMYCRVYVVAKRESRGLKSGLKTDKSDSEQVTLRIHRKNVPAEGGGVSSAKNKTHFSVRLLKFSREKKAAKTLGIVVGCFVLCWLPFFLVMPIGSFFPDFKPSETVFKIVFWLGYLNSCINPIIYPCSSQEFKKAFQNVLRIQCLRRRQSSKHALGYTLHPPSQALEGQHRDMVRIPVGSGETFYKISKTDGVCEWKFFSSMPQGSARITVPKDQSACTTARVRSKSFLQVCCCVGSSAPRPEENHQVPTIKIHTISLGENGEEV
Method in brief: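 Rat cerebral cortex membranes (about 250 μg protein; male Sprague–Dawley, 180–200 g) in 50 mM Tris-HCl with 10 mM MgCl2, pH 7.4. Incubation was 30 min at 25 °C with 0.2 nM [3H]prazosin and six competitor concentrations. Nonspecific binding was set with 10 μM phentolamine.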

Sequence of 5-hydroxytryptamine receptor 4 (Q62758 whole entry): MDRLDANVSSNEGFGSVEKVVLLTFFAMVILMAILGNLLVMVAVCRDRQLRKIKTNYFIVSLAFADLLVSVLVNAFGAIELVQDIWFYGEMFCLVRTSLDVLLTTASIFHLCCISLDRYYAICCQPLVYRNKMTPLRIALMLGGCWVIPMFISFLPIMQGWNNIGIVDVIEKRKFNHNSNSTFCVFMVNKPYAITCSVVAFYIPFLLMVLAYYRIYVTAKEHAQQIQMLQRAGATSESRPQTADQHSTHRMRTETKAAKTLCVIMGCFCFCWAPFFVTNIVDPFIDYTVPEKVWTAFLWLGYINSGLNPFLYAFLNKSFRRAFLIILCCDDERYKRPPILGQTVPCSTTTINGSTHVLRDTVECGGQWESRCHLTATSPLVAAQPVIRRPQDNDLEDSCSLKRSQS

## Cl.O=C1C2CCCN2C(=O)CN1CCCCNCC1CCc2ccccc2O1 (configuration not stated)
[1]
  Ki: > 1000 nM
[2]
  Ki: 107 nM
